Results on 61 compounds are retold here after ChEMBL document CHEMBL4834416, “The Discovery of Novel ACA Derivatives as Specific TRPM2 Inhibitors that Reduce Ischemic Injury Both In Vitro and In Vivo” (J Med Chem, 2021).

Structures are written as SMILES. Calls of active or inactive are those of the source. No cut-off for these calls is given here.

For series [1], the target named is T1, Transient receptor potential cation channel subfamily M member 2 (Homo sapiens, UniProt O94759). The series can be described thus: Inhibition of human TRPM2 expressed in HEK293T cells assessed as suppression of H2O2-induced calcium flux at 1 uM measured after 30 mins by Fluo-3/AM assay. The class given is cell-based.
Series [2] has as its target T1, Transient receptor potential cation channel subfamily M member 2. The series is described as follows: Inhibition of human TRPM2 expressed in HEK293T cells assessed as suppression of H2O2-induced calcium flux at 0.3 uM measured after 30 mins by Fluo-3/AM assay. The class given is cell-based.
Series [3] has the same target. The series is described as follows: Inhibition of human TRPM2 expressed in HEK293T cells assessed as blocked of ADPR-activated current by whole cell patch clamp electrophysiology. The class given is cell-based.
Series [4] has as its system SH-SY5Y. The series can be described thus: Cytotoxicity against human SH-SY5Y cells assessed as toxicity at 30 uM incubated for 24 hrs by CCK-8 assay. It is filed as cell-based. The method, boiled down:
(§1)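 SH-SY5Y cells were seeded at 2 × 10⁴ per well and grown 12 h at 37 °C. They were then treated with compound (1–30 μM) under normoxic, normal-glucose conditions for 24 h. CCK-8 (10%) was added for 2 h at 37 °C and OD450 read. Viability was taken relative to untreated control after blank subtraction, with three replicate wells.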

Series [5] relates to SH-SY5Y. The series is described as follows: Cytotoxicity against human SH-SY5Y cells assessed as cell viability under normoxic/normal sugar condition at 10 to 30 uM by CCK-8 assay. The class given is cell-based. As to conditions: dose 10-30 µM. The method, boiled down: as §1
Another series concerns the target Phospholipase A2 (Homo sapiens, UniProt P04054). The series is described as follows: Inhibition of PLA2 (unknown origin) using soybean phosphatidylcholine as substrate at 10 uM preincubated for 30 mins followed incubated for 60 mins after substrate addition by microplate reader relative to control. The essentials: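 PLA2 (4 μg/L in PBS) was preincubated 30 min at 37 °C with inhibitor in 125 mM Tris. Substrate was then added for 60 min: soybean phosphatidylcholine with Tris, CaCl₂, sodium deoxycholate and 0.5% Triton X-100. Liberated free fatty acids were quantified colorimetrically at OD550. Results are % inhibition versus enzyme without inhibitor, n = 3.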

In series [6] the target is Transient receptor potential cation channel subfamily M member 8 (Homo sapiens, UniProt Q7Z2W7). The series can be described thus: Inhibition of human TRPM8 expressed in HEK293T cells assessed as blocked of menthol-activated current at 10 uM by whole cell patch clamp electrophysiology relative to control. The class given is cell-based. The method, boiled down: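 Whole-cell patch clamp was run at room temperature on HEK293T cells transiently cotransfected with human TRPM8 plus GFP, 24–48 h before recording. ECS was 145 NaCl, 5.6 KCl, 2 MgCl₂, 1.2 CaCl₂, 10 HEPES, pH 7.2. Current was activated with 1 mM menthol, and compound was perfused at least 60 s after it stabilized. Inhibition was calculated relative to stable agonist current minus residual current; n = 3–6.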

Series [7] relates to SH-SY5Y. The series is described as follows: Neuroprotective activity against oxygen glucose deprivation/reperfusion-induced cell death in human SH-SY5Y cells assessed as cell viability at 3 uM […] by CCK8 assay relative to control. The class given is functional.

Transient receptor potential cation channel subfamily M member 8, sequence (Q7Z2W7 whole entry, looked up, the tested form may be a part): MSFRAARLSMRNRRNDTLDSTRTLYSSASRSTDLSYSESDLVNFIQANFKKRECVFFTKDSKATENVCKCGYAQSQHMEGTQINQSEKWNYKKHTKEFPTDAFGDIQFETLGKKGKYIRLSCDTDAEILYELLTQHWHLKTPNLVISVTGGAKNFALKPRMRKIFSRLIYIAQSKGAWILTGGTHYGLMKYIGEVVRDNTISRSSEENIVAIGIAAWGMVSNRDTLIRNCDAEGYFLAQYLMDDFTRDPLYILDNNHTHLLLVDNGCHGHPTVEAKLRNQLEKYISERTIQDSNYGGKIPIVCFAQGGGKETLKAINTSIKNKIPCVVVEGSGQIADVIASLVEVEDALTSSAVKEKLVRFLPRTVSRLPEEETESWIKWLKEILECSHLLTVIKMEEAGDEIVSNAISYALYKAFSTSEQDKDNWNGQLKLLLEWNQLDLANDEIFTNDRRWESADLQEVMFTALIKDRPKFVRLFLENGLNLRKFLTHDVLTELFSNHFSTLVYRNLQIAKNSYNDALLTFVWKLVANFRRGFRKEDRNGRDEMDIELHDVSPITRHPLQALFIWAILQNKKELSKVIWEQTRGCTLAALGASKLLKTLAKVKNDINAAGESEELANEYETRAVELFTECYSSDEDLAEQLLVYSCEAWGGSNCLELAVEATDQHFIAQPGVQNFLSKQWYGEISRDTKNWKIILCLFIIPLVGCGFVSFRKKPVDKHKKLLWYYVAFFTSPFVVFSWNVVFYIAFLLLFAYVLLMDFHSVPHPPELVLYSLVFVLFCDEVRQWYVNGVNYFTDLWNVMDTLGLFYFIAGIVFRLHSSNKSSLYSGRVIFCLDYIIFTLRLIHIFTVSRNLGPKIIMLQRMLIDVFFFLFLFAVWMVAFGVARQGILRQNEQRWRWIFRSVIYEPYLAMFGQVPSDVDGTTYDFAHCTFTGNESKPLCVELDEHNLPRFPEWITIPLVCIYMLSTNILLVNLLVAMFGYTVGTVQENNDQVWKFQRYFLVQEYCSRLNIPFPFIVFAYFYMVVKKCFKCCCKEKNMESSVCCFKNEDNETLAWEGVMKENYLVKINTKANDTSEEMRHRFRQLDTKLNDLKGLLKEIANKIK
Phospholipase A2, sequence (P04054 23-148 limits assumed): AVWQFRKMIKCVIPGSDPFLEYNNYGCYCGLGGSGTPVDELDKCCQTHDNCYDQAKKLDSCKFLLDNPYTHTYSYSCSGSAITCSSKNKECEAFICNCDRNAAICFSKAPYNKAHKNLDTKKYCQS
T1 sequence (O94759 whole entry): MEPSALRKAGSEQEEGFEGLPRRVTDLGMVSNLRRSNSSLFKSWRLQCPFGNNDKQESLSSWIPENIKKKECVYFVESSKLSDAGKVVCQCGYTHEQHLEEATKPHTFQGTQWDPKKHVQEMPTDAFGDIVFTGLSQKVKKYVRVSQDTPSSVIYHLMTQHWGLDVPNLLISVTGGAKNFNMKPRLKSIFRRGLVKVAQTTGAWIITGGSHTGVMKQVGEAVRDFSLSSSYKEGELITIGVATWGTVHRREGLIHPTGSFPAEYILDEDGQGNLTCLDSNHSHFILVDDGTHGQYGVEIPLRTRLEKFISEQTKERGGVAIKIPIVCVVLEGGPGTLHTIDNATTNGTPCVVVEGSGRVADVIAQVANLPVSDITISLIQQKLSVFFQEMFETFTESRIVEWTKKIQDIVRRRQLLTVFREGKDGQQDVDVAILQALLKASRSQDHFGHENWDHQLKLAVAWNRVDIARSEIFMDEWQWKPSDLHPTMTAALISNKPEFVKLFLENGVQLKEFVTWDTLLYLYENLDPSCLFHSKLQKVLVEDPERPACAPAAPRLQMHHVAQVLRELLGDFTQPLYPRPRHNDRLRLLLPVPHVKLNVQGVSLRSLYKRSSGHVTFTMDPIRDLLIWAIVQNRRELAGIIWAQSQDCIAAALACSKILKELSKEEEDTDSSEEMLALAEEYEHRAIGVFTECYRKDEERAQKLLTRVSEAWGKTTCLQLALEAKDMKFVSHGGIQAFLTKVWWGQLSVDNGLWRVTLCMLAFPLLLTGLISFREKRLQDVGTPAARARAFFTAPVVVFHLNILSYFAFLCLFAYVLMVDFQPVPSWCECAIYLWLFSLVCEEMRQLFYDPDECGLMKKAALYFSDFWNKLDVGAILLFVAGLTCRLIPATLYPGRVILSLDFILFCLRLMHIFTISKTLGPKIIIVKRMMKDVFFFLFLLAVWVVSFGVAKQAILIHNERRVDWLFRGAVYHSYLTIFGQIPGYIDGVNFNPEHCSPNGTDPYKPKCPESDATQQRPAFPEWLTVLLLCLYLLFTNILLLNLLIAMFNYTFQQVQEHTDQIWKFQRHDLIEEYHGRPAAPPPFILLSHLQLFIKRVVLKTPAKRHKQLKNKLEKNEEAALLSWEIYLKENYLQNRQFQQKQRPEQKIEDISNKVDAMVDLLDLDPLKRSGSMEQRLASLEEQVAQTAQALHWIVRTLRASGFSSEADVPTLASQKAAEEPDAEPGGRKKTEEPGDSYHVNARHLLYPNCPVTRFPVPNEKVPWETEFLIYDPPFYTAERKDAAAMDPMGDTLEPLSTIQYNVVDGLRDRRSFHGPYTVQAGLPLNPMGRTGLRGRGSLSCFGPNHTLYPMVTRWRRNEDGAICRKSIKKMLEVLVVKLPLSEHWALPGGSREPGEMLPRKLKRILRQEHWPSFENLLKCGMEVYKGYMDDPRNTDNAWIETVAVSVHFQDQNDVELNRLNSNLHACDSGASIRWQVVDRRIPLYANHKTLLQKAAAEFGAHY

On to `CCCCCc1ccc(C(=O)Nc2ccccc2C(=O)O)cc1`, for which, in series [1], the inhibition is greater than 45%.

Take `O=C(/C=C/c1ccc(Cl)cc1)Nc1ccccc1C(=O)O`: the inhibition in series [1] was less than 45%. The inhibition result in series [2] is “inactive”.

On to `O=C(/C=C/c1ccc(-c2ccccc2)cc1)Nc1ccc(F)cc1C(=O)O`, for which the inhibition in series [1] is greater than 45%.

As to `CCCCCc1ccc(/C=C/C(=O)Nc2cccc(C(=O)O)c2)cc1`, in series [1], the inhibition is greater than 45%.

`CCOc1ccc(/C=C/C(=O)Nc2ccccc2C(=O)O)cc1`: the inhibition in series [1] was less than 45%. Further, in series [2], the inhibition entry is “inactive”.

Turning to `O=C1CCN(C(=O)/C=C/c2ccc(-c3ccccc3)cc2)c2ccccc21`, in series [1], the inhibition is less than 45%.

For the compound `O=C(/C=C/c1ccc(-c2cccc(F)c2)cc1)Nc1ccccc1C(=O)O`, the inhibition in series [1] was greater than 45%. Besides, in series [3], the IC50 came to 830 nM. In the series with SH-SY5Y [4], the Activity is reported as less than 23.7%.

For `CCCCCc1ccc(/C=C/C(=O)Nc2ccc(Br)cc2C(=O)O)cc1`, the inhibition in series [1] was greater than 45%.

Turning to `O=C(/C=C/c1ccc(-c2ccccc2F)cc1)Nc1ccccc1C(=O)O`, the inhibition in series [1] was greater than 45%.

Regarding `O=C(/C=C/c1ccc(-c2ccccc2)cc1)Nc1cc(Cl)ccc1C(=O)O`, the inhibition in series [1] is greater than 45%.

Take `Cc1ccccc1-c1ccc(/C=C/C(=O)Nc2ccccc2C(=O)O)cc1`: in series [1], the inhibition was greater than 45%.

For `COc1cccc(-c2ccc(/C=C/C(=O)Nc3ccccc3C(=O)O)cc2)c1`, the inhibition in series [1] is greater than 45%.

On to `O=C(/C=C/c1ccc(-c2cccc([N+](=O)[O-])c2)cc1)Nc1ccccc1C(=O)O`, for which the inhibition was greater than 45% in series [1], 24.6% on Phospholipase A2 and 14.6% in series [6]. In addition, the Activity result is reported as “Non-Toxic” with SH-SY5Y [5] and less than 10% in the series on SH-SY5Y [4]. Besides, the IC50 in series [3] worked out at 398 nM. The outcome in the series on SH-SY5Y [7] was Active.

With `CCCCCc1ccc(/C=C/c2ccccc2C(=O)O)cc1`, in series [1], the inhibition was less than 45%.

Turning to `CCCCCc1ccc(/C=C/C(=O)Nc2c(Cl)cccc2C(=O)O)cc1`, the inhibition in series [1] was less than 45%.

As to `CCOC(=O)Cn1nc(-c2ccc(C(F)(F)F)cc2)c2c1CCCCC2`, the IC50 in series [3] worked out at 13 nM.

In the case of `Clc1ccccc1C(c1ccccc1)(c1ccccc1)n1ccnc1` [CLOTRIMAZOLE], in series [3], the IC50 came to 3000 nM.

Consider `Cc1ccc(-c2ccc(/C=C/C(=O)Nc3ccccc3C(=O)O)cc2)cc1`, for which, in series [1], the inhibition is greater than 45%.

For the compound `O=C(/C=C/c1ccccc1)Nc1ccccc1C(=O)O`, the inhibition in series [1] was less than 45%. The inhibition entry in series [2] is “inactive”.

`O=C(/C=C/c1ccc(-c2ccc(C(F)(F)F)cc2)cc1)Nc1ccccc1C(=O)O`: in series [1], the inhibition is greater than 45%.

Consider `COc1ccc(-c2ccc(/C=C/C(=O)Nc3ccccc3C(=O)O)cc2)cc1`, for which the inhibition in series [1] was greater than 45%.

As for `O=C(/C=C/c1ccc(-c2ccc(F)cc2)cc1)Nc1ccccc1C(=O)O`, the inhibition in series [1] was less than 45%.

As to `Cc1ccc(/C=C/C(=O)Nc2ccccc2C(=O)O)cc1`, the inhibition in series [1] is less than 45%. Moreover, the inhibition entry in series [2] was “inactive”.

For `Cc1cc(-c2ccccc2)ccc1/C=C/C(=O)Nc1ccccc1C(=O)O`, the inhibition in series [1] was greater than 45%.

On to `O=C(/C=C/c1ccc(-c2cccnc2)cc1)Nc1ccccc1C(=O)O`, for which, in series [1], the inhibition was less than 45%. Further, in series [2], the inhibition result was “inactive”.

Consider `CCCCCc1ccc(/C=C/C(=O)Nc2c(C)cccc2C(=O)O)cc1`, for which the inhibition in series [1] is less than 45%.

As to `COc1ccccc1-c1ccc(/C=C/C(=O)Nc2ccccc2C(=O)O)cc1`, the inhibition in series [1] was greater than 45%.

In the case of `O=C(/C=C/c1ccc(-c2cccc([N+](=O)[O-])c2)cc1)Nc1ccc(Br)cc1C(=O)O`, the inhibition in series [1] is greater than 45%.

For `CCCCCc1ccc(/C=C/C(=O)N2CCCC(=O)c3ccccc32)cc1`, in series [1], the inhibition is less than 45%.

For the compound `CCc1ccc(/C=C/C(=O)Nc2ccccc2C(=O)O)cc1`, the inhibition in series [1] was less than 45%. The inhibition result in series [2] was “inactive”.

For the compound `CCCCCc1ccc(/C=C/C(=O)Nc2cc(Cl)ccc2C(=O)O)cc1`, in series [1], the inhibition was greater than 45%.

Regarding `CCc1ccc(-c2ccc(/C=C/C(=O)Nc3ccccc3C(=O)O)cc2)cc1`, the inhibition in series [1] is greater than 45%.

`CCCCCc1ccc(/C=C/C(=O)Nc2ccc(C(=O)O)cc2)cc1`: the inhibition in series [1] was less than 45%.

On to `CCCc1ccc(/C=C/C(=O)Nc2ccccc2C(=O)O)cc1`, for which, in series [1], the inhibition was less than 45%. Further, the inhibition result in series [2] is “inactive”.

For `O=C1CCCN(C(=O)/C=C/c2ccc(-c3ccccc3)cc2)c2ccccc21`, the inhibition in series [1] is less than 45%.

With `O=C(/C=C/c1ccc(-c2ccccc2)cc1)Nc1ccccc1C(=O)O`, in series [1], the inhibition is greater than 45%. Further, the IC50 in series [3] stood at 2560 nM.

As to `O=C(/C=C/c1ccc(N2CCOCC2)cc1)Nc1ccccc1C(=O)O`, the inhibition in series [1] is less than 45%. Further, in series [2], the inhibition result is “inactive”.

Turning to `CCCCCc1ccc(/C=C/C(=O)c2ccccc2C(=O)O)cc1`, the inhibition in series [1] is greater than 45%.

For the compound `CCCCCc1ccc(/C=C/C(=O)N2CCC(=O)c3ccccc32)cc1`, the inhibition in series [1] was less than 45%.

With `CCCCCc1ccc(NC(=O)c2ccccc2C(=O)O)cc1`, the inhibition in series [1] is greater than 45%.

As for `O=C(/C=C/c1ccc(-c2ccccc2)cc1)Nc1ccc(Br)cc1C(=O)O`, the inhibition was greater than 45% in series [1] and 93.3% in series [6]. Moreover, the inhibition entry at Phospholipase A2 is “inactive”. The IC50 in series [3] worked out at 410 nM. For the same compound, in the series with SH-SY5Y [4], the Activity is on record as less than 10%. The result in the series on SH-SY5Y [7] was Active.

Regarding `O=C(/C=C/c1ccc(-c2cccc(Cl)c2)cc1)Nc1ccccc1C(=O)O`, the inhibition in series [1] was greater than 45%.

For the compound `CCCCCc1ccc(/C=C/C(=O)Nc2cc(F)c(F)cc2C(=O)O)cc1`, the inhibition in series [1] was greater than 45%.

Take `O=C(/C=C/c1ccc(N2CCCCC2)cc1)Nc1ccccc1C(=O)O`: in series [1], the inhibition is less than 45%. Moreover, the inhibition entry in series [2] was “inactive”.

`Cc1cccc(-c2ccc(/C=C/C(=O)Nc3ccccc3C(=O)O)cc2)c1`: the inhibition in series [1] is greater than 45%.

On to `CC(C)c1ccc(-c2ccc(/C=C/C(=O)Nc3ccccc3C(=O)O)cc2)cc1`, for which, in series [1], the inhibition was greater than 45%.

For the compound `O=C(/C=C/c1ccc(-c2ccccc2C(F)(F)F)cc1)Nc1ccccc1C(=O)O`, the inhibition in series [1] is greater than 45%.

`Cc1ccc(C(=O)O)c(NC(=O)/C=C/c2ccc(-c3cccc([N+](=O)[O-])c3)cc2)c1`: the inhibition in series [1] is greater than 45%.

With `Cc1cc(/C=C/C(=O)Nc2ccccc2C(=O)O)ccc1-c1ccccc1`, the inhibition in series [1] is greater than 45%.

Consider `CC(C)(C)c1ccc(/C=C/C(=O)Nc2ccccc2C(=O)O)cc1`, for which the inhibition in series [1] is less than 45%. In series [2], the inhibition result is “inactive”.

For the compound `CC(C)NC(=O)c1ccc(/C=C/C(=O)Nc2ccccc2C(=O)O)cc1`, in series [1], the inhibition was less than 45%. Further, the inhibition entry in series [2] was “inactive”.

`CC(C)c1ccc(/C=C/C(=O)Nc2ccccc2C(=O)O)cc1`: the inhibition in series [1] was less than 45%. The inhibition result in series [2] is “inactive”.

On to `O=C(/C=C/c1ccc(-c2ccccc2)cc1)N1C(=O)c2ccccc21`, for which, in series [1], the inhibition was less than 45%.

As for `CC(C)(C)c1ccc(-c2ccc(/C=C/C(=O)Nc3ccccc3C(=O)O)cc2)cc1`, the inhibition in series [1] is greater than 45%.

Regarding `Clc1ccc(COC(Cn2ccnc2)c2ccc(Cl)cc2Cl)cc1` (stereo not drawn) [ECONAZOLE], the IC50 in series [3] worked out at 3000 nM.

`CCCCCc1ccc(/C=C/C(=O)Nc2c(C(=O)O)ccc(C)c2C)cc1`: in series [1], the inhibition was less than 45%.

With `O=C(/C=C/c1ccc(-c2ccccc2)cc1)Nc1ccc(Cl)cc1C(=O)O`, in series [1], the inhibition was greater than 45%.

Take `CCCCCc1ccc(/C=C/C(=O)Nc2cc(C)ccc2C(=O)O)cc1`: the inhibition in series [1] is greater than 45%; in series [6], 88.1%. The Activity entry with SH-SY5Y [5] was “Non-Toxic”; in the series with SH-SY5Y [4], less than 10%. Moreover, the inhibition entry at Phospholipase A2 was “inactive”. In addition, in series [3], the IC50 was determined as 467 nM. The result with SH-SY5Y [7] was Active.

For the compound `CCCCCc1ccc(/C=C/C(=O)Nc2ccc(C)cc2C(=O)O)cc1`, the inhibition in series [1] is greater than 45%; in series [6] it was 85.6%. On Phospholipase A2, the inhibition result was “inactive”. Moreover, the IC50 in series [3] was 987 nM. The Activity in the series with SH-SY5Y [4] is reported as less than 10%. For the same compound, in the series with SH-SY5Y [7], the outcome was Active.

In the case of `O=C(/C=C/c1ccc(-c2cccc(Br)c2)cc1)Nc1ccccc1C(=O)O`, the inhibition in series [1] was greater than 45%.

Turning to `CCCCCc1ccc(/C=C/C(=O)Nc2c(C)cc(Cl)cc2C(=O)O)cc1`, in series [1], the inhibition is less than 45%.
